Xi reactivation: activators of X-chromosome reactivation in mouse fibroblasts. XiGFP mouse fibroblasts, % GFP-positive cells imaging, 3 d; cells co-treated with 5-aza-dC sensitizer; scaled so ellipticine positive control = 100%. activation, % at 7.58 µM. hit rate 0.055% among 360,000;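 active means mean normalized replicate activation at least 10% and every replicate at or above 10%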;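 further: 0% = median of on-plate neutral control wells and 100% = ellipticine 6 µM median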
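Schedule: 3 d treatment, 15 min room-temperature fixation; system: 68-5-11 XiGFP fibroblast line; buffer or medium: DMEM plus 5-aza-dC sensitizer; control set: ellipticine 6 µM positive control; compound: one concentration, pinned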
Myeloid diff MLP: promotes myeloid progenitor differentiation. ER-HoxA9 myeloid progenitors, lysozyme-GFP differentiation, flow cytometry. calls only at 10 µM. hit rate 1% among 360,000;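 active means normalized GFP-positive differentiation at or above the plate's own cutoff, the solvent-only control mean plus 3 SD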;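 further: cells exposed to compound for four days before flow analysis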
ABCB6 inh MLPCN: blocks the human ABCB6 transporter. Q9NP58. K562-ABCB6 porphyrin accumulation, flow cytometry, 1 h; hits give low values. AID 602162. hit rate 0.19% among 360,000. fluorescence ratio to DMSO, % at 10 µM;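 active means fluorescence ratio to DMSO below 75%, the collection mean minus 3 SD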;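 further: signal is porphyrin accumulated inside mitochondria; 100% equals median channel fluorescence of DMSO control wells; lower ratio means ABCB6 inhibition with less porphyrin fluorescence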
Myeloid diff: compounds promoting myeloid differentiation. shares compounds with Myeloid diff MLP. ER-HoxA9 myeloid progenitors, GFP/Mac1 double-positive flow. calls only. hit rate 2% among 2,300. AID 651706;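 active means share of green or green-and-red cells above 9 and 9% in run 1 or 4 and 3% in run 2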
GFP autofluor: counter-screen for myeloid differentiation promoters: compound fluorescence | shares compounds with Myeloid diff MLP | AID 651707 | fluorescence response, % (test concentration not listed) | hit rate 7.4% among 2,300 | ER-HoxA9 myeloid progenitors, no estrogen, GFP autofluorescence flow cytometry; vehicle wells 0%, positive control 100%;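 active means over 5% cells positive for green fluorescent reporter, or over 2% positive for both it and APC stain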;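 further: range taken on the double positive population between DMSO and positive control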
Active calls of the source: *; i = inactive; . = no result shown; + = active, no number. Only a selection was taken, and hits are over-represented in it overall.

SMILES	Xi reactivation	Myeloid diff MLP	ABCB6 inh MLPCN	Myeloid diff	GFP autofluor
C[C@@H]1CN([C@H](C)CO)C(=O)c2cc(-c3ccncc3)cnc2O[C@H]1CN(C)Cc1cccnc1	-1	.	.	.	.
Cc1ccc([C@@H]2C[C@H]3[C@@H](CN2S(=O)(=O)c2ccc(C)cc2)C(=O)C[C@@H](c2ccccc2)N3S(=O)(=O)c2ccc(C)cc2)cc1	0	i	101	.	.
COc1ccc(/C=C/c2onc(C)c2S(=O)(=O)N2CCC(C(=O)N3CCCCCC3)CC2)cc1	0	i	98	.	.
COc1ccc(-n2nc3ccc(N)cc3n2)cc1Cl	0	i	103	i	0
C[C@@H]1CCCCO[C@@H](CN(C)C(=O)Nc2ccccc2)[C@H](C)CN([C@@H](C)CO)C(=O)c2cc(N(C)C)ccc2O1	0	.	.	.	.
CCCC(=O)Nc1ccc2c(c1)C(=O)N(C)[C@@H]1CC[C@H](CC(=O)NCC(F)(F)F)O[C@H]1CO2	0	.	.	.	.
C#CCOCCOCCOCCNc1nc(N2CCOCC2)nc(N2CCN(C(=O)[C@H]([C@@H](C)CC)n3cc(CCCCN)nn3)CC2)n1	0	+	102	i	1
COc1ccc(NC(=O)Nc2ccc3c(c2)CC(=O)N([C@@H](C)CO)C[C@H](C)[C@H](CN(C)C(=O)NC(C)C)O3)cc1	1	.	.	.	.
C[C@H](NC(=O)C[C@@H]1C=C[C@@H](NC(=O)C2CCC2)[C@@H](CO)O1)c1ccccc1	0	.	.	.	.
COc1ccc(CCNS(=O)(=O)c2cccc(S(=O)(=O)N3CCCC3)c2)cc1OC	.	i	99	.	.
C[C@@H]1CCCCO[C@@H](CN(C)C(=O)c2ccccc2)[C@H](C)CN([C@@H](C)CO)C(=O)c2cc(NC(=O)C3CCCCC3)ccc2O1	0	.	.	.	.
C[C@@H]1CN([C@H](C)CO)C(=O)c2cc(C#Cc3ccccc3F)cnc2O[C@H]1CN(C)C(=O)C1CC1	-1	.	.	.	.
Cc1sc(NC(=O)c2ccccc2)c(C(c2ccccn2)N2CCN(CCO)CC2)c1C (stereo not given)	0	i	97	i	0
CCCCNC(=S)NNC(=O)c1csc(C)c1	.	i	100	i	0
CC1CCN(CC2C(=O)O[C@@H]3C[C@@]4(C)CCC[C@H](C)C4=C[C@H]23)CC(C)(C)C1 (stereo not given in full)	0	i	95	i	0
C[C@@H]1CN([C@@H](C)CO)C(=O)Cc2cc(NS(=O)(=O)c3cn(C)cn3)ccc2O[C@H]1CN(C)Cc1ccc(C(F)(F)F)cc1	0	.	.	.	.
O=C1/C(=C/C=C/c2ccccc2)Oc2c1ccc(O)c2CN1CCN(CCO)CC1	0	i	103	.	.
CCN(CC(=O)Nc1c(F)cccc1F)C(=O)Cn1c(=O)cnc2ccccc21	2	i	85	.	.
C[C@@H]1CN([C@@H](C)CO)C(=O)c2cccc(NS(=O)(=O)c3cccs3)c2O[C@H]1CN(C)S(=O)(=O)c1ccc(Cl)cc1	-1	.	.	.	.
C[C@@H]1CN([C@H](C)CO)C(=O)c2cccc(NC(=O)c3cnccn3)c2O[C@H]1CN(C)CC1CCCCC1	0	.	.	.	.
COc1ccc(C(=O)NCCCc2nc3ccccc3n2Cc2ccccc2C)cc1OC	0	+	98	i	1
CCCc1nc(SCC(=O)Nc2cc(C)on2)c2ccccc2n1	.	i	99	.	.
COc1cccc(-c2nn(C)c3sc(C(=O)N4CCOCC4)cc23)c1	0	i	101	.	.
CN1C(=O)c2cc(NC(=O)c3cccc(F)c3)ccc2OC[C@@H]2O[C@H](CC(=O)N3CCc4ccccc4C3)CC[C@H]21	0	.	.	.	.
CCCN(CCC)CC(O)Cn1cc(/C=C/C(=O)c2ccccc2)c2ccccc21 (stereo not given)	0	i	98	.	.
SMILES	Xi reactivation	Myeloid diff MLP	ABCB6 inh MLPCN	Myeloid diff	GFP autofluor
O=C(Nc1ccncc1)C1(c2ccccc2)CCCC1	.	i	97	.	.
O=c1[nH]c(=O)n2c(c1-c1ccccc1)OC(CBr)C2 (stereo not given)	0	i	90	.	.
CC1=Nc2nc(N3CCCCC3)c(C#N)c3c4c(nc(c23)N1)N(c1ccc(C(C)C)cc1)C(=O)C4	0	+	99	i	0
COc1ccc(CNC(=O)CSc2nnc(NC(=O)C3CC3)s2)cc1	0	i	96	.	.
O=C(CSc1ccc(-c2cccnc2)nn1)Nc1ccc(Br)cc1	0	i	99	i	0
O=C(c1ccccn1)N1CC2(C1)[C@H](c1ccccc1)[C@@H](CO)N2Cc1ccccc1	0	.	.	.	.
CCOc1ccccc1N(CC(=O)NCCSCc1ccco1)S(=O)(=O)c1ccccc1	0	i	100	.	.
C=CCn1c(N)cc(=O)nc1SCC(=O)NC(C)c1ccccc1 (stereo not given)	.	i	99	i	0
CC(C)NC(=O)N(C)C[C@@H]1Oc2ccc(NS(=O)(=O)c3cccs3)cc2C(=O)N([C@H](C)CO)C[C@@H]1C	-1	.	.	.	.
CCN1/C(=C/c2cc[n+](CCCS(=O)(=O)[O-])c3ccccc23)Sc2ccccc21	0	+	291	i	14*
COc1ccc(CC(=O)NC(=S)Nc2cccc(CO)c2)cc1	0	i	100	.	.
O=C(Nc1ccc2c(c1)OCO2)N[C@H]1CC[C@H](CC(=O)N2CCN(c3ccccc3)CC2)O[C@H]1CO	0	.	.	.	.
Nc1ccc(S(=O)(=O)Nc2nccc(/C=C/c3cccc(Br)c3)n2)cc1	0	+	96	i	0
CC(C)Cn1c(=O)c(C(=O)Nc2cnccn2)c(O)c2ccccc21	.	i	93	.	.
O=C(Cn1c(CO)nc2ccccc21)NCc1ccc2c(c1)OCO2	0	i	107	.	.
Cc1cc(C)n2nc(C)c(Br)c2n1	0	i	101	.	.
Cc1ccc(N2CCN(C(=O)c3cccc([N+](=O)[O-])c3)CC2)cc1Cl	0	i	89	.	.
C[C@@H]1CN([C@H](C)CO)S(=O)(=O)c2ccc(/C=C/c3ccccc3)cc2O[C@H]1CN(C)Cc1cccnc1	0	.	.	.	.
C=CCNC(=S)/N=c1/ccccn1CC	0	i	103	i	4
COc1ccc([C@H]2CC=CC[C@H](C)Oc3ccccc3C(=O)N(C)[C@H](C)C(=O)N2)c(OC)c1 (mixture of isomers)	0	.	.	.	.
C/C(N)=C(/C#N)C(=O)COC(=O)c1cc(C)n(-c2ccc(F)cc2)c1C	0	+	94	+	0
C[C@H]1CN([C@@H](C)CO)C(=O)c2cc(NS(=O)(=O)c3ccccc3)ccc2O[C@H]1CN(C)C	0	.	.	.	.
Cc1cc(Cl)cc(Br)c1OCCCCn1cncn1	.	+	98	i	1
O=C(NCc1ccccc1)C12CN(Cc3ccccc3)CC1C(c1cccc([N+](=O)[O-])c1)=NO2 (stereo not given)	0	i	100	i	0
CC(C)[C@H](CO)Nc1nc(Nc2ccc(Cl)c(C(=O)O)c2)c2ncn(C(C)C)c2n1	0	i	91	.	.
O=C(O)c1ccc(NS(=O)(=O)c2cccc3cccnc23)cc1	0	i	97	.	.
CO[C@H]1CN(C)C(=O)c2ccc(NS(=O)(=O)c3ccccc3C)cc2OC[C@@H](C)N(C)C[C@@H]1C	0	.	.	.	.

Screening data as filed in PubChem BioAssay.
